# Experimental data: ChEMBL document CHEMBL1148940, “New luffariellolide derivatives from the Indonesian sponge Acanthodendrilla sp” (2004)
# Active and inactive are the calls of the source.
# What was measured:
# HeLa = assay: Cytotoxicity against human HeLa cells by MTT assay; format: functional, cell-based
# PC-12 = assay: Cytotoxicity against rat PC12 cells by MTT assay; format: functional, cell-based
# L5178Y = assay: Cytotoxicity against mouse L5178Y cells by MTT assay; format: functional; conditions: read-out: ED50 (the source's name)
# Cladosporium herbarum [1] = assay: Antimicrobial activity against Cladosporium herbarum DSM 63422 at 10 ug/disk after 24 hrs; format: functional; conditions: for zone of inhibition at 10 µg/disc: DSM 63422, 24 h, read-out: IZ
# In short: (§1)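 Agar plate disk diffusion: disks impregnated with sample (5 or 10 µg per disk) placed on agar plates pre-inoculated with the test organism; solvent controls run against each organism. Plates incubated at 37 °C for 24 h, then clear inhibition zones around the disk measured in mm; sample scored active when zone exceeded 7 mm.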
# Escherichia coli [2] = assay: Antimicrobial activity against Escherichia coli DSM 10290 at 5 ug/disk after 24 hrs; format: functional
# In short: (§2)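 Agar plate disk diffusion: disks impregnated with test sample (5 or 10 µg per disk) placed on agar plates previously inoculated with the organism, with solvent controls. Plates incubated 24 h at 37 °C. Read-out is the diameter (mm) of the clear inhibition zone around the disk. A sample is scored active when the zone exceeds 7 mm.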
# Candida albicans [3] = assay: Antimicrobial activity against Candida albicans at 10 ug/disk after 24 hrs; format: functional; conditions: read-out: IZ; in short: as §1
# Bacillus subtilis [4] = assay: Antimicrobial activity against Bacillus subtilis DSM 2109 at 10 ug/disk after 24 hrs; format: functional; conditions: DSM 2109, 24 h, read-out: IZ; in short: as §1
# Cladosporium herbarum [5] = assay: Antimicrobial activity against Cladosporium herbarum DSM 63422 by serial dilution assay; format: functional
# Escherichia coli [6] = assay: Antimicrobial activity against Escherichia coli DSM 10290 at 10 ug/disk after 24 hrs; format: functional; conditions: for zone of inhibition at 10 µg/disc: DSM 10290, 24 h, read-out: IZ; in short: as §1
# Candida albicans [7] = assay: Antimicrobial activity against Candida albicans at 5 ug/disk after 24 hrs; format: functional; in short: as §1
# Bacillus subtilis [8] = assay: Antimicrobial activity against Bacillus subtilis DSM 2109 at 5 ug/disk after 24 hrs; format: functional; conditions: for zone of inhibition at 5 µg/disc: DSM 2109, 24 h, read-out: IZ; in short: as §1
# Staphylococcus aureus [9] = assay: Antimicrobial activity against Staphylococcus aureus ATCC 25923 at 5 ug/disk after 24 hrs; format: functional; in short: as §2
# Staphylococcus aureus [10] = assay: Antimicrobial activity against Staphylococcus aureus ATCC 25923 at 10 ug/disk after 24 hrs; conditions: for zone of inhibition at 10 µg/disc: ATCC 25923, 24 h, read-out: IZ
# Cladosporium herbarum [11] = assay: Antimicrobial activity against Cladosporium herbarum DSM 63422 at 5 ug/disk after 24 hrs; format: functional, organism-based; in short: as §1
Molecule,Activity (HeLa),Activity (PC-12),EC50 (L5178Y) [µg/mL],zone of inhibition at 10 µg/disc (Cladosporium herbarum [1]) [mm],zone of inhibition at 10 µg/disc (Candida albicans [3]) [mm],zone of inhibition at 10 µg/disc (Bacillus subtilis [4]) [mm],zone of inhibition at 10 µg/disc (Escherichia coli [6]) [mm],Activity (Candida albicans [7]),zone of inhibition at 10 µg/disc (Staphylococcus aureus [10]) [mm],Activity (Cladosporium herbarum [11]),Activity (Escherichia coli [2]),Activity (Staphylococcus aureus [9]),also measured
CC(=O)[C@]1(CC/C(C)=C/CC/C(C)=C/CCC2=CC(=O)OC2O)[C@@H](O)CCC1(C)C (stereo not given in full) [ACANTHOLIDE D],inactive,inactive,> 10,–,–,–,–,–,–,–,–,–,–
CC1=C(CC/C(C)=C/CC/C(C)=C/CCC2=CC(=O)OC2O)C(C)(C)CCC1 (stereo not given) [LUFFARIELLOLIDE],inactive,inactive,3.3,20,10,12,10,inactive,11,inactive,–,–,"zone of inhibition at 5 µg/disc (Escherichia coli [2]; DSM 10290, 24 h, read-out: IZ): 7 mm; MIC (Cladosporium herbarum [5]): 10.4 µg/mL; zone of inhibition at 5 µg/disc (Bacillus subtilis [8]): 7 mm; zone of inhibition at 5 µg/disc (Staphylococcus aureus [9]; ATCC 25923, 24 h, read-out: IZ): 7 mm"
COC1OC(=O)C=C1CC/C=C(\C)CC/C=C(\C)CCC1=C(C)CCCC1(C)C (stereo not given),inactive,inactive,0.7,15,9,9,–,–,10,inactive,inactive,inactive,Activity (Escherichia coli [6]): inactive; zone of inhibition at 5 µg/disc (Candida albicans [7]; read-out: IZ): 9 mm; zone of inhibition at 5 µg/disc (Bacillus subtilis [8]): 7 mm
CC1=C(CC/C(C)=C/CC/C(C)=C/CCC2=CC(=O)OC2O)C(C)(C)CCC1=O (stereo not given) [ACANTHOLIDE B],inactive,inactive,> 10,10,10,12,9,inactive,10,inactive,inactive,inactive,Activity (Bacillus subtilis [8]): inactive
CC(=O)[C@]1(CC/C(C)=C/CC/C(C)=C/CCC2=CC(=O)OC2O)[C@H](O)CCC1(C)C (stereo not given in full) [ACANTHOLIDE E],inactive,inactive,7,–,–,–,–,–,–,–,–,–,–
CCOC1OC(=O)C=C1CC/C=C(\C)CC/C=C(\C)CCC1=C(C)CCCC1(C)C (stereo not given),inactive,inactive,> 100,–,9,7,12,inactive,–,inactive,inactive,inactive,Activity (Cladosporium herbarum [1]): inactive; Activity (Bacillus subtilis [8]): inactive; Activity (Staphylococcus aureus [10]): inactive
NYSTATIN,–,–,–,–,–,–,–,–,–,–,–,–,MIC (Cladosporium herbarum [5]): 1.06 µg/mL
